Measured values from ChEMBL document CHEMBL3421595, “Design and Synthesis of New α-Naphthoflavones as Cytochrome P450 (CYP) 1B1 Inhibitors To Overcome Docetaxel-Resistance Associated with CYP1B1 Overexpression” (J Med Chem, 2015).

Experiments:
MCF7 [1] = assay: Cytotoxicity against human MCF7 cells over-expressing CYP1B1 after 48 hrs by MTT assay; assay type: functional, cell-based; conditions: MCF7, 48 h
Method in brief: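 CYP1B1-expressing MCF-7 (MCF-7/1B1) made by exposing parental cells to 10 nM TCDD for 96 h, with daily renewal of medium containing fresh 10 nM TCDD. Standard MTT assay, 48 h exposure to docetaxel alone or combined with a CYP1B1 inhibitor (5 or 10 μM). Wells with inhibitor alone (10 μM) served as negative control. Five concentrations, four replicate wells each, three plates.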

MCF7 [2] = assay: Resistance index, ratio of IC50 for human MCF7 cells over-expressing CYP1B1 to IC50 for human MCF7 cells; assay type: functional
MCF7 [3] = assay: Cytotoxicity against human MCF7 cells after 48 hrs by MTT assay; assay type: functional, cell-based; conditions: MCF7, 48 h
Method in brief: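 MCF-7 cells grown in RPMI-1640 with 10% FBS at 37 °C, 5% CO2 and subcultured every 3 days at 1:5. Standard MTT assay with a 48 h exposure to freshly prepared docetaxel. Five concentrations per plate, four replicate wells each, three replicate plates. Viability is percent surviving cells relative to control. IC50 is the average of three parallel experiments.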

## CC(=O)O[C@@]12CO[C@@H]1C[C@H](O)[C@@]1(C)C(=O)[C@H](O)C3=C(C)[C@@H](OC(=O)[C@H](O)[C@@H](NC(=O)OC(C)(C)C)c4ccccc4)C[C@@](O)([C@@H](OC(=O)c4ccccc4)[C@H]21)C3(C)C.O.O.O [DOCETAXEL]
MCF7 [1]
  IC50: 140 µM
MCF7 [2]
  Ratio IC50: 5
MCF7 [3]
  IC50: 27.6 µM
